Assay results: ChEMBL document CHEMBL3734708, “Synthesis, cytotoxicity and antiviral evaluation of new series of imidazo[4,5-g]quinoline and pyrido[2,3-g]quinoxalinone derivatives” (Eur J Med Chem, 2015)

Experiments:
[1] = Cytotoxicity against african green monkey Vero 76 cells assessed as reduction in cell viability after 48 to 96 hrs by MTT assay; format: cell-based; conditions: chlorocebus sabaeus
Method in brief: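 Vero-76 cells plated at 4 × 10^5 cells/mL in D-MEM with L-glutamine, kanamycin and 10% FBS. Incubated with serial dilutions of test compounds at 37 °C, 5% CO2 for 48-96 h. Viability by MTT. CC50 by linear regression relative to untreated cells. Mean of three independent runs.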

Human alphaherpesvirus 1 = test: Antiviral activity against HSV-1 KOS ATCC VR- 1493 infected in african green monkey Vero-76 cells after 3 days by plaque reduction assay; format: functional, organism-based; conditions: Human alphaherpesvirus 1, KOS ATCC VR1493, Vero 76, 72 h
[2] = test system: Bovine viral diarrhea virus 1; test: Antiviral activity against BVDV NADL ATCC VR-534 infected in MDBK cells assessed as protection against virus-induced cytopathic effect after 3 or 4 days by MTT assay; format: functional, organism-based; conditions: Bovine viral diarrhea virus isolates and strains, NADL ATCC VR-534, MDBK
Method in brief: (§1)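 BHK-21 (YFV, Reo-1) or MDBK (BVDV) cells seeded at 5 × 10^4 or 3 × 10^4 cells/well and grown overnight to confluence. Monolayers infected at m.o.i. 0.01 in maintenance medium (MEM-Earle, 0.5% inactivated FBS). Serial compound dilutions added 2 h after infection; 37 °C for 3-4 days. Viability read by MTT. EC50 by linear regression versus untreated controls; mean of three determinations.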

[3] = Cytotoxicity against MDBK cells assessed as reduction in cell viability after 72 hrs by MTT assay; format: cell-based, Bos taurus; conditions: cattle
Method in brief: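 MDBK cells seeded at 6 × 10^5 cells/mL in MEM-E with L-glutamine, 1 mM sodium pyruvate, kanamycin and 10% horse serum. Mock-infected cultures held with serial compound dilutions at 37 °C, 5% CO2. MTT viability read after 72 h. 50% cytotoxic concentration from linear regression as % of untreated controls. Three independent determinations.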

[4] = Cytotoxicity against BHK21 cells assessed as reduction in cell viability after 72 hrs by MTT assay; format: cell-based, Mesocricetus auratus, BHK-21; conditions: hamster
Method in brief: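 BHK cells seeded at 1 × 10^6 cells/mL in MEM-E with L-glutamine, 1 mM sodium pyruvate, kanamycin and 10% FBS. Mock-infected cells exposed to serial dilutions of compound at 37 °C, 5% CO2, run in parallel with the antiviral assays. Viability by MTT at 72 h. CC50 by linear regression vs untreated controls. Mean of three independent determinations.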

[5] = test system: Mammalian orthoreovirus 1; test: Antiviral activity against Reovirus 1 ATCC VR- 214 infected in BHK21 cells assessed as protection against virus-induced cytopathic effect after 3 or 4 days by MTT assay; format: functional, cell-based; conditions: Mammalian orthoreovirus 1, ATCC VR- 214, BHK-21; method in brief: as §1
[6] = test system: Respiratory syncytial virus; test: Antiviral activity against RSVA2 ATCC VR-1540 infected in african green monkey Vero-76 cells after 5 days by plaque reduction assay; format: functional, organism-based; conditions: human respiratory syncytial virus, A2 ATCC VR-1540, Vero 76, 120 h
Yellow fever virus = test: Antiviral activity against YFV 17-D vaccine (Stamaril Pasteur J07B01) infected in BHK21 cells assessed as protection against virus-induced cytopathic effect after 3 or 4 days by MTT assay; format: functional, organism-based; conditions: BHK-21; method in brief: as §1
Vaccinia virus = test: Antiviral activity against VV Elstree ATCC VR-1549 infected in african green monkey Vero-76 cells after 3 days by plaque reduction assay; format: functional, organism-based; conditions: Orthopoxvirus vaccinia, Elstree ATCC VR-1549, Vero 76, 72 h
[7] = Cytotoxicity against human MT4 cells assessed as reduction in cell proliferation after 96 hrs by MTT assay; format: cell-based
Method in brief: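 MT-4 cells in exponential growth seeded at 1 × 10^5 cells/mL in RPMI-1640 with 10% FBS and penicillin/streptomycin. Cultured with serial compound dilutions at 37 °C, 5% CO2. MTT viability after 96 h. CC50 by linear regression against untreated controls. Mean of three independent determinations.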

[8] = test system: Vesicular stomatitis virus; test: Antiviral activity against VSV Indiana ATCC VR-158 infected in african green monkey Vero-76 cells after 2 days by plaque reduction assay; format: functional, organism-based; conditions: Indiana ATCC VR-158, Vero 76, 48 h
[9] = test system: Human poliovirus 1 strain Sabin; test: Antiviral activity against Human poliovirus 1 strain Sabin 1 virus infected in african green monkey Vero-76 cells after 2 days by plaque reduction assay; format: functional, organism-based; conditions: Enterovirus C, 1, Vero 76, 48 h
Coxsackievirus B5 = test: Antiviral activity against CVB-5 virus Faulkner ATCC VR-185 infected in african green monkey Vero-76 cells after 3 days by plaque reduction assay; format: functional, organism-based; conditions: Enterovirus B, Faulkner ATCC VR-185, Vero 76, 72 h
[10] = test system: Human immunodeficiency virus 1; test: Antiviral activity against HIV-1 3B infected in human MT4 cells assessed as protection against virus-induced cytopathic effect after 4 days by MTT assay; format: functional, organism-based; conditions: Human immunodeficiency virus 1, 3B, MT4, 96 h
Method in brief: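 MT-4 cells (1 × 10^4/well in RPMI) with or without serial compound dilutions, infected with HIV-1 at 100 CCID50 (m.o.i. 0.01). After 4 days at 37 °C, protection from cytopathogenicity read by MTT. EC50 by linear regression versus untreated controls; mean of three independent determinations.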

Row | SMILES | CC50 [1] [µM] | EC50 (Human alphaherpesvirus 1) [µM] | EC50 [2] [µM] | CC50 at 72 h [3] [µM] | CC50 at 72 h [4] [µM] | EC50 [5] [µM] | EC50 [6] [µM] | EC50 (Yellow fever virus) [µM] | EC50 (Vaccinia virus) [µM] | CC50 at 96 h [7] [µM] | EC50 [8] [µM] | EC50 [9] [µM] | EC50 (Coxsackievirus B5) [µM] | EC50 [10] [µM]
1 | O=c1c(-c2ccccc2)nc2cc3cccnc3c(Cl)c2n1C1CCCCC1 | 70 | > 70 | 4 | > 100 | > 100 | > 100 | > 70 | > 100 | > 70 | 48 | > 70 | > 70 | > 70 | > 48
2 | CC(C)c1nc2c(Cl)c3ncccc3cc2[nH]c1=O | > 100 | > 100 | > 100 | > 100 | > 100 | > 100 | > 100 | > 100 | > 100 | > 100 | > 100 | > 100 | > 100 | > 100
3 | O=c1c(-c2ccccc2)nc2c(Cl)c3ncccc3cc2n1Cc1ccccc1 | 90 | > 100 | 46 | > 100 | > 100 | > 100 | > 90 | > 100 | > 90 | 88 | > 90 | > 90 | > 90 | > 88
4 | c1ccc(Cc2nc3cc4cccnc4cc3n2CC2CCCCC2)cc1 | 25 | > 25 | 10 | > 100 | 71 | > 71 | > 25 | > 71 | > 25 | 10 | > 25 | > 25 | > 25 | > 10
5 | CCn1c(=O)c(-c2ccccc2)nc2c(Cl)c3ncccc3cc21 | 60 | > 60 | > 100 | > 100 | > 100 | > 100 | > 60 | > 100 | > 60 | > 100 | > 60 | > 60 | > 60 | > 100
6 | CCCn1c(-c2ccccc2)nc2cc3cccnc3cc21 | 90 | > 90 | > 100 | > 100 | > 100 | > 100 | > 90 | > 100 | > 90 | 62 | > 90 | > 90 | 13 | > 62
7 | O=c1c(-c2ccccc2)nc2c(Cl)c3ncccc3cc2n1Cc1ccc([N+](=O)[O-])cc1 | > 100 | > 100 | > 100 | > 100 | > 100 | > 100 | > 100 | > 100 | > 100 | > 100 | > 100 | > 100 | > 100 | > 100
8 | Cn1c(=O)c(-c2ccccc2)nc2c(Cl)c3ncccc3cc21 | > 100 | > 100 | 16 | > 100 | > 100 | > 100 | > 100 | > 100 | > 100 | > 100 | > 100 | 38 | 17 | > 100
9 | Cn1c(=O)c(-c2cccs2)nc2c(Cl)c3ncccc3cc21 | > 100 | > 100 | 2 | > 100 | > 100 | > 100 | > 100 | > 100 | > 100 | > 100 | > 100 | > 100 | > 100 | > 100
10 | CC(C)c1nc2c(Cl)c3ncccc3cc2n(C)c1=O | > 100 | > 100 | > 100 | > 100 | > 100 | > 100 | > 100 | > 100 | > 100 | > 100 | > 100 | > 100 | > 100 | > 100
11 | O=c1c(-c2ccccc2)nc2cc3cccnc3c(Cl)c2n1CC1CCCCC1 | 20 | > 20 | 4 | 50 | 15 | > 15 | > 20 | > 15 | > 20 | 23 | > 20 | > 20 | > 20 | > 23
